Laboratory results as given in ChEMBL document CHEMBL1275477, “Discovery and characterization of QPT-1, the progenitor of a new class of bacterial topoisomerase inhibitors” (Antimicrob Agents Chemother, 2008).
pIC50: −log10 of the molar value. ≈ marks a conversion by molar mass, not a printed value.

Experiments:
Staphylococcus aureus [1] = experiment: Antibacterial activity against methicillin-susceptible Staphylococcus aureus by broth microdilution method; format: functional
Summary of the method: (§1)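 Broth microdilution MIC following National Committee for Clinical Laboratory Standards methods. Plasmid-borne GyrB in transformed S. aureus strains was overexpressed by adding 100 ng/ml doxycycline.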

Staphylococcus aureus [2] = experiment: Antimicrobial activity against Staphylococcus aureus RN4220 expressing gyrB D437N mutant gene by broth microdilution method; format: functional; summary of the method: as §1
Haemophilus influenzae [3] = experiment: Antibacterial activity against Haemophilus influenzae UC30063 by broth microdilution method; format: functional; summary of the method: as §1
Streptococcus pyogenes = experiment: Antibacterial activity against Streptococcus pyogenes UC152 by broth microdilution method; format: functional; summary of the method: as §1
Staphylococcus aureus [4] = experiment: Antibacterial activity against norA-deficient Staphylococcus aureus RN4220 by broth microdilution method; format: functional; summary of the method: as §1
[5] = Inhibition of Escherichia coli DNA topoisomerase 4 by gel electrophoresis
Staphylococcus aureus [6] = experiment: Antibacterial activity against ciprofloxacin-resistant Staphylococcus aureus by broth microdilution method; format: functional; summary of the method: as §1
Staphylococcus aureus [7] = experiment: Antibacterial activity against methicillin and ciprofloxacin-resistant Staphylococcus aureus UC12673 by broth microdilution method; format: functional; summary of the method: as §1
[8] = AUC (0 to infinity) in lethal systemic CF-1 mouse infection model at 21.6 mg/kg, iv; format: ADME, organism-based; set-up: time infinity, dose 21.6 mg/kg, route intravenous; settings: in vivo
Summary of the method: (§2)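 Mouse pharmacokinetics: single dose in 0.2 ml, given orally (pH 4.5 acetate-buffered 20% DMSO–methylcellulose suspension) or intravenously (20% hydroxypropyl beta-cyclodextrin, pH 7 phosphate buffer). Plasma sampled to 480 min: iv at 0, 2, 15, 30, 60, 120, 240, 480 min; oral at 0, 20, 30, 60, 120, 240, 360, 480 min. Three mice per time point; mean concentration–time data analysed noncompartmentally.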

Staphylococcus aureus [9] = experiment: Antibacterial activity against Staphylococcus aureus UC9218 by broth microdilution method in presence of 50% serum; format: functional; summary of the method: as §1
Enterococcus faecium = experiment: Antibacterial activity against Enterococcus faecium UC12712 by broth microdilution method; format: functional; summary of the method: as §1
Staphylococcus aureus [10] = experiment: Antimicrobial activity against methicillin-resistant Staphylococcus aureus SUAR 1015-01 harboring gyrA S84L, parC S80F and parE S189R mutant gene by broth microdilution method; format: functional; summary of the method: as §1
[11] = Inhibition of Escherichia coli DNA gyrase by gel electrophoresis
Staphylococcus aureus [12] = experiment: Antimicrobial activity against Staphylococcus aureus 286607-R1 harboring wild type gyrB by broth microdilution method; format: functional; summary of the method: as §1
Staphylococcus aureus [13] = experiment: Antibacterial activity against methicillin-resistant Staphylococcus aureus UC9213 in orally dosed lethal systemic CF-1 mouse infection model; format: functional; settings: UC9213, po
Summary of the method: (§3)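 Lethal systemic infection in female CF-1 mice (20 g), infected intraperitoneally with enough bacteria to kill 90–100% of untreated mice. Thawed cultures were suspended in brain heart infusion broth with 4% (wt/vol) dried brewer's yeast. Drug given orally or subcutaneously at 1 and 5 h postinfection, at five or more dose levels, six mice per level. Survival followed for 1 week; ED50 by probit analysis.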

Staphylococcus aureus [14] = experiment: Antimicrobial activity against Staphylococcus aureus MW2 harboring parC R400C mutant gene by broth microdilution method; format: functional; summary of the method: as §1
[15] = test system: Staphylococcus epidermidis; experiment: Antibacterial activity against methicillin and ciprofloxacin-resistant Staphylococcus epidermidis UC12084 by broth microdilution method; format: functional; summary of the method: as §1
Staphylococcus aureus [16] = experiment: Antibacterial activity against methicillin-resistant Staphylococcus aureus UC9213 by broth microdilution method; format: functional; summary of the method: as §1
Streptococcus pneumoniae [17] = experiment: Antibacterial activity against Streptococcus pneumoniae UC15142 by broth microdilution method; format: functional; summary of the method: as §1
[18] = Tmax in lethal systemic CF-1 mouse infection model at 20.3 mg/kg, po; format: ADME, organism-based; set-up: dose 20.3 mg/kg, route oral; settings: in vivo; summary of the method: as §2
[19] = AUC (0 to infinity) in lethal systemic CF-1 mouse infection model at 20.3 mg/kg, po; format: ADME, organism-based; set-up: dose 20.3 mg/kg, route oral, time infinity; settings: in vivo; summary of the method: as §2
Staphylococcus aureus [20] = experiment: Antimicrobial activity against Staphylococcus aureus USA200 harboring […] S84L and parC R400C mutant gene by broth microdilution method; format: functional; summary of the method: as §1
Streptococcus pneumoniae [21] = experiment: Antibacterial activity against ciprofloxacin-resistant Streptococcus pneumoniae by broth microdilution method; format: functional; summary of the method: as §1
[22] = Clearance in lethal systemic CF-1 mouse infection model at 21.6 mg/kg, iv; format: ADME, organism-based; set-up: dose 21.6 mg/kg, route intravenous; settings: in vivo; summary of the method: as §2
Escherichia coli [23] = experiment: Antibacterial activity against tolC-deficient Escherichia coli UC31708 by broth microdilution method; format: functional; summary of the method: as §1
Staphylococcus aureus [24] = experiment: Antibacterial activity against methicillin-resistant Staphylococcus aureus by broth microdilution method; format: functional; summary of the method: as §1
[25] = Half life in lethal systemic CF-1 mouse infection model at 20.3 mg/kg, po; format: ADME, organism-based; set-up: dose 20.3 mg/kg, route oral; settings: in vivo; summary of the method: as §2
Staphylococcus aureus [26] = experiment: Antibacterial activity against quinoline pyrimidine trione-resistant Staphylococcus aureus ATCC 29213 by broth microdilution method; format: functional; summary of the method: as §1
[27] = Oral bioavailability in lethal systemic CF-1 mouse infection model at 20.3 mg/kg, po; format: ADME, organism-based; settings: in vivo; summary of the method: as §2
Staphylococcus aureus [28] = experiment: Antibacterial activity against Staphylococcus aureus ATCC 29213 by broth microdilution method; format: functional; summary of the method: as §1
Staphylococcus aureus [29] = experiment: Antimicrobial activity against Staphylococcus aureus 286607-R1 by broth microdilution method; format: functional; summary of the method: as §1
[30] = Cmax in lethal systemic CF-1 mouse infection model at 21.6 mg/kg, iv; format: ADME, organism-based; set-up: dose 21.6 mg/kg, route intravenous; settings: in vivo; summary of the method: as §2
Streptococcus pneumoniae [31] = experiment: Antibacterial activity against Streptococcus pneumoniae UC9912 by broth microdilution method; format: functional; summary of the method: as §1
Staphylococcus aureus [32] = experiment: Antibacterial activity against Staphylococcus aureus UC9218 by broth microdilution method in presence of 25% serum; format: functional; summary of the method: as §1
[33] = Volume of distribution at steady state in lethal systemic CF-1 mouse infection model at 21.6 mg/kg, iv; format: ADME, organism-based; set-up: dose 21.6 mg/kg, route intravenous; settings: in vivo, read-out: Vdss
Escherichia coli [34] = experiment: Antibacterial activity against acrAB-deficient Escherichia coli UC31701 by broth microdilution method; format: functional; summary of the method: as §1
Haemophilus influenzae [35] = experiment: Antibacterial activity against acrAB-deficient Haemophilus influenzae 31809 by broth microdilution method; format: functional; summary of the method: as §1
[36] = Inhibition of human DNA topoisomerase 4 by gel electrophoresis
[37] = Cmax in lethal systemic CF-1 mouse infection model at 20.3 mg/kg, po; format: ADME, organism-based; set-up: dose 20.3 mg/kg, route oral; settings: in vivo; summary of the method: as §2
Staphylococcus aureus [38] = experiment: Antibacterial activity against ciprofloxacin-resistant Staphylococcus aureus ATCC 29213 by broth microdilution method; format: functional; summary of the method: as §1
[39] = Half life in lethal systemic CF-1 mouse infection model at 21.6 mg/kg, iv; format: ADME, organism-based; set-up: dose 21.6 mg/kg, route intravenous; settings: in vivo; summary of the method: as §2
Moraxella catarrhalis = experiment: Antibacterial activity against Moraxella catarrhalis UC3067 by broth microdilution method; format: functional; summary of the method: as §1
Staphylococcus aureus [40] = experiment: Antibacterial activity against methicillin-resistant Staphylococcus aureus UC9213 infected in subcutaneously dosed lethal systemic CF-1 mouse infection model; format: functional; settings: UC9213, sc; summary of the method: as §3
Staphylococcus aureus [41] = experiment: Antimicrobial activity against Staphylococcus aureus COL harboring gyrB V28A mutant gene by broth microdilution method; format: functional; summary of the method: as §1
Streptococcus pneumoniae [42] = experiment: Antibacterial activity against Streptococcus pneumoniae by broth microdilution method; format: functional; summary of the method: as §1
Enterococcus faecalis = experiment: Antibacterial activity against Enterococcus faecalis UC9217 by broth microdilution method; format: functional; summary of the method: as §1
Escherichia coli [43] = experiment: Antibacterial activity against Escherichia coli UC6674 by broth microdilution method; format: functional; summary of the method: as §1
Staphylococcus aureus [44] = experiment: Antibacterial activity against methicillin-susceptible Staphylococcus aureus UC9218 by broth microdilution method; format: functional; summary of the method: as §1
Mus musculus = experiment: Toxicity in lethal systemic CF-1 mouse infection model assessed as adverse effects at 200 mg/kg, po; format: organism-based; set-up: dose 200 mg/kg, route oral; settings: in vivo
Staphylococcus aureus [45] = experiment: Antibacterial activity against Staphylococcus aureus RN4220 by broth microdilution method; format: functional; summary of the method: as §1

CC1CN2c3ccc([N+](=O)[O-])cc3CC3(C(=O)NC(=O)NC3=O)C2C(C)O1 (racemic)
MIC50 (Staphylococcus aureus [1]): 1 µg/mL (≈ 2.67 µM)
MIC90 (Staphylococcus aureus [1]): 1 µg/mL (≈ 2.67 µM)
MIC (Staphylococcus aureus [2]): 1 µg/mL (≈ 2.67 µM)
MIC (Haemophilus influenzae [3]): 0.5 µg/mL (≈ 1.34 µM)
MIC (Streptococcus pyogenes): 2 µg/mL (≈ 5.34 µM)
MIC (Staphylococcus aureus [4]): 1 µg/mL (≈ 2.67 µM)
pIC50 [5]: 4.52
MIC50 (Staphylococcus aureus [6]): 1 µg/mL (≈ 2.67 µM)
MIC90 (Staphylococcus aureus [6]): 1 µg/mL (≈ 2.67 µM)
MIC (Staphylococcus aureus [7]): 1 µg/mL (≈ 2.67 µM)
AUC(0-inf) [8]: 31000 ng·h/mL
MIC (Staphylococcus aureus [9]): 4 µg/mL
MIC (Enterococcus faecium): 8 µg/mL (≈ 21.4 µM)
MIC (Staphylococcus aureus [10]): 0.5 µg/mL (≈ 1.34 µM)
pIC50 [11]: 5.05
MIC (Staphylococcus aureus [12]): 4 µg/mL (≈ 10.7 µM)
ED50 (Staphylococcus aureus [13]): 19.5 mg/kg
MIC (Staphylococcus aureus [14]): 1 µg/mL (≈ 2.67 µM)
MIC [15]: 1 µg/mL (≈ 2.67 µM)
MIC (Staphylococcus aureus [16]): 1 µg/mL (≈ 2.67 µM)
MIC (Streptococcus pneumoniae [17]): 4 µg/mL (≈ 10.7 µM)
Tmax [18]: 1 h
AUC(0-inf) [19]: 27600 ng·h/mL
MIC (Staphylococcus aureus [20]): 1 µg/mL (≈ 2.67 µM)
MIC50 (Streptococcus pneumoniae [21]): 4 µg/mL (≈ 10.7 µM)
MIC90 (Streptococcus pneumoniae [21]): 8 µg/mL (≈ 21.4 µM)
clearance [22]: 11.6 mL/min/kg
MIC (Escherichia coli [23]): < 0.06 µg/mL
MIC (Staphylococcus aureus [24]): 1 µg/mL (≈ 2.67 µM)
MIC50 (Staphylococcus aureus [24]): 1 µg/mL (≈ 2.67 µM)
MIC90 (Staphylococcus aureus [24]): 2 µg/mL (≈ 5.34 µM)
half-life [25]: 0.927 h
MIC (Staphylococcus aureus [26]): 8 µg/mL (≈ 21.4 µM)
bioavailability [27]: 94.7%
MIC (Staphylococcus aureus [28]): 1 µg/mL (≈ 2.67 µM)
MIC (Staphylococcus aureus [29]): 16 µg/mL (≈ 42.7 µM)
Cmax [30]: 15700 ng/mL
MIC (Streptococcus pneumoniae [31]): 4 µg/mL (≈ 10.7 µM)
MIC (Staphylococcus aureus [32]): 2 µg/mL
Vd [33]: 0.623 L/kg
MIC (Escherichia coli [34]): 0.125 µg/mL (≈ 0.334 µM)
MIC (Haemophilus influenzae [35]): < 0.06 µg/mL
pIC50 [36]: 3.70
Cmax [37]: 15700 ng/mL
MIC (Staphylococcus aureus [38]): 1 µg/mL (≈ 2.67 µM)
half-life [39]: 1.22 h
MIC (Moraxella catarrhalis): 2 µg/mL (≈ 5.34 µM)
ED50 (Staphylococcus aureus [40]): 12.5 mg/kg
MIC (Staphylococcus aureus [41]): 1 µg/mL (≈ 2.67 µM)
MIC50 (Streptococcus pneumoniae [42]): 4 µg/mL (≈ 10.7 µM)
MIC90 (Streptococcus pneumoniae [42]): 8 µg/mL (≈ 21.4 µM)
MIC (Enterococcus faecalis): 4 µg/mL (≈ 10.7 µM)
MIC (Escherichia coli [43]): 4 µg/mL (≈ 10.7 µM)
MIC (Staphylococcus aureus [44]): 1 µg/mL (≈ 2.67 µM)
Activity (Mus musculus): Non-toxic
MIC (Staphylococcus aureus [45]): 1 µg/mL (≈ 2.67 µM)
